Screening data: PubChem BioAssay, The Scripps Research Institute Molecular Screening Center
CHO parental Ca: ATP-evoked calcium signal inhibitors, parental CHO, primary screen, counter-screen for OX1R antagonist project, cell-based, fluorescence, Fluo-8 calcium dye; parental CHO-K1, ATP-induced calcium, Fluo-8 fluorescence; inhibition, % at 5.6 µM; hit rate 0.63% among 330,000; AID 463079, 2010;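 active means inhibition above that plate's mean sample inhibition plus 3 SD, cut at about 26% in these data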
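Test system: untransfected parental CHO cell line. Compound: one dose, 5.6 µM nominal. Detection: intracellular calcium via Fluo-8 no-wash fluorescent dye. Measure: % inhibition. Benchmarks: ATP-challenged DMSO wells low, unchallenged DMSO wells high.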
TAAR1 antagonist: human TAAR1 antagonists, primary screen, Fluo-8 calcium fluorescence, CHO RD-HGA16 cells | hit rate 1.5% among 360,000 | inhibition, % at 3 µM | antagonist | Trace amine-associated receptor 1 (Homo sapiens), Q96RJ0 | AID 624466, 2012;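 active means inhibition above a per-plate cutoff, the mean inhibition of test compounds on that plate plus 3 SD, cut at about 49% in these data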
Target sequence (Q96RJ0 whole entry, looked up): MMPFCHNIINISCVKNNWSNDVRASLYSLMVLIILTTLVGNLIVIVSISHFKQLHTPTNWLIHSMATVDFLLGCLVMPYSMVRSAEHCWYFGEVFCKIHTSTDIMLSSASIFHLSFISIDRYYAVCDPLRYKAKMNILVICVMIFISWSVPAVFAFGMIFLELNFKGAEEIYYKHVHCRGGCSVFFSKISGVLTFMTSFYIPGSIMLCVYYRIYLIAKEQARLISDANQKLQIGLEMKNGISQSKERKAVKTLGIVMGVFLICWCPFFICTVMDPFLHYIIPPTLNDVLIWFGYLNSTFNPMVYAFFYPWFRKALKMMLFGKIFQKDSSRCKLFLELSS
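Test system – hTAAR1-expressing CHO RD-HGA16 cells, Gα16-coupled · Also added – β-PEA at EC80 concentration, post-compound challenge · Compound – 3 µM, single point · Incubation – dye loading 75 min at 37 °C, then 30 min room temperature · Measured by – Fluo-8 intracellular calcium dye fluorescence, real-time kinetic reads · Benchmarks – vehicle and agonist controls · Replicates – singlicate, one well per test compound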
TAAR1 agonist: human TAAR1 agonists, primary screen, Fluo-8 calcium fluorescence, CHO RD-HGA16 cells. Trace amine-associated receptor 1 (Homo sapiens), Q96RJ0. vehicle wells 0%, saturating PEA agonist 100%. activation, % at 3 µM. hit rate 0.99% among 360,000. AID 624467, 2012;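 active means activation above the mean activation of all test compounds in the run plus 3 SD, cut at about 38% in these data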
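System: CHO RD-HGA16 cells carrying human TAAR1 plus Gα16; Incubation: 17-24 h seeding, 75 min 37 °C dye, 30 min RT; Measured by: Fluo-8 fluorescence, 5 s baseline then 140 s kinetic read; Control set: DMSO and PEA EC100; Replication: single well for each compound.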
OX1R antag-1: antagonists of human orexin 1 receptor (OX1R); Orexin/Hypocretin receptor type 1 (Homo sapiens), O43613; OX1R-expressing cells, FRET antagonist read-out; inhibition, % at 6.6 µM; hit rate 1.8% among 330,000; AID 485270, 2010; in the data active means inhibition mostly above about 38%, no sharp cut-off; inactive means mostly below about 40%
Target sequence (O43613 whole entry, looked up): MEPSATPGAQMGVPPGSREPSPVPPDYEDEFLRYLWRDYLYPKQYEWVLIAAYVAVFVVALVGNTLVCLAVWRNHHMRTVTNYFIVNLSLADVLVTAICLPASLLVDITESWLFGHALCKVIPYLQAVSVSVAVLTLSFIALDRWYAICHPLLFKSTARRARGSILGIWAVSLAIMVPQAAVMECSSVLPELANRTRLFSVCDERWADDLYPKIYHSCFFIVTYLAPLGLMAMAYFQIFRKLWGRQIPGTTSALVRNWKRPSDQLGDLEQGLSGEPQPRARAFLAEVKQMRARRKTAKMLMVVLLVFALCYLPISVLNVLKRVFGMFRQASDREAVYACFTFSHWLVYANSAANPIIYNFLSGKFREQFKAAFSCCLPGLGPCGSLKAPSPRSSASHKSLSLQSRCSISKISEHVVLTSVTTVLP
GPR7 antag: GPR7 receptor antagonists, primary screen, cell-based, fluorescence, single concentration; hit rate 1.1% among 290,000; GPR7-expressing cells, fluorescence antagonist assay; inhibition, % at 4.4 µM; Neuropeptides B/W receptor type 1 (Homo sapiens), P48145; in the data active means inhibition above about 16%, passing the limit was not always enough;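 further: cells stimulated with the agonist NPW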
OX1R antag-2: OX1R (HCRTR1) antagonists, primary screen, fluorescence, CHO/OX1R cells, Fluo-8 calcium, orexin A | Orexin/Hypocretin receptor type 1 (Homo sapiens), O43613 | Fluo-8 calcium fluorescence | inhibition, % at 5 µM | hit rate 0.43% among 330,000;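 active means inhibition above its plate's threshold, mean inhibition of all tested compounds on the plate plus 3 SD, cut at about 37% in these data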
GPR7 antag cf: GPR7 receptor antagonists, confirmation, cell-based, fluorescence, single concentration. shares compounds with GPR7 antag. GPR7-expressing cells, calcium fluorescence antagonist mode. inhibition, % at 4.4 µM. hit rate 52% among 2,400; in the data active means inhibition above about 24%;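 further: stimulated with the GPR7 agonist NPW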
MCHR1 antag: MCHR1 antagonists in cells, counter-screen for GPR7 antagonist project, cell-based, fluorescence, human; shares compounds with GPR7 antag; MCHR1-expressing cells, fluorescence antagonist assay; inhibition, % at 4.4 µM; hit rate 62% among 2,400; in the data active means inhibition above about 22%
OX1R Fluo8 conf: OX1R (HCRTR1) antagonists, confirmation, fluorescence, CHO/OX1R cells, Fluo-8 calcium, orexin A | shares compounds with OX1R antag-2 | hit rate 38% among 1,100 | orexin A calcium Fluo-8 fluorescence | inhibition, % at 5 µM | AID 492963, 2010; in the data active means inhibition above about 29%
CHO Ca triplic: ATP-evoked calcium inhibition in parental CHO, counter-screen for OX1R antagonist project, cell-based, fluorescence, CHO-K1, triplicate. AID 492965, 2010. hit rate 9.3% among 1,100. ATP-induced calcium, Fluo-8 fluorescence. shares compounds with OX1R antag-2. inhibition, % at 5.6 µM;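 active means inhibition above a per-plate limit, the mean inhibition of that plate's test compounds plus 3 SD, cut at about 25% in these data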
OX1R HTRF conf: OX1R (HCRTR1) antagonists, confirmation, cell-based, HTRF; OX1R-expressing cells, HTRF antagonist assay; hit rate 49% among 1,800; AID 492964, 2010; inhibition, % at 6.6 µM; shares compounds with OX1R antag-1; in the data active means inhibition above about 55%;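 further: CHO cells expressing OX1R stimulated with orexin A at about EC80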
CHO-K1 HTRF cnt: signal inhibition in parental CHO-K1 cells, counter-screen for OX1R antagonist project, cell-based, HTRF; inhibition, % at 6.6 µM; hit rate 48% among 1,800; HTRF counterscreen; shares compounds with OX1R antag-1; AID 493232, 2011; in the data active means inhibition above about 17%
Large screens that a line does not name were inactive (follow-up assays come after a bar, where shown). Rows were chosen to be rich in hits. Some 4.6% of all compounds tested hit in one or more screens of this group.

O=c1[nH]c(=S)[nH]c(O)c1N=Nc1ccc2c(c1)OCCO2	OX1R antag-1 145.9 | OX1R HTRF conf 61.6 | CHO-K1 HTRF cnt 65.8
O=C1NC(=O)C(Cc2ccccc2)(Cc2ccccc2)C(=O)N1	none (no result: CHO parental Ca, OX1R antag-1, GPR7 antag, OX1R antag-2)
Cc1cccc(C(=O)Nc2ccc3c(c2)CC2(C(=O)N(C)C(=O)N(C)C2=O)C2CCCN32)c1 (centres undefined)	none (no result: TAAR1 antagonist, TAAR1 agonist)
O=C(N=Nc1c(O)[nH]c(=O)[nH]c1=O)C1COc2ccccc2O1 (centres undefined)	none
CC(C)C(NC(=O)C(C(C)C)N(C)C)C(=O)N(C)C(C(=O)N1CCCC1C(=O)N1CCCC1C(=O)NCc1ccccc1)C(C)C (centres undefined)	none (no result: CHO parental Ca, OX1R antag-1, GPR7 antag, OX1R antag-2)
O=C(COc1ccccc1)c1cn(Cc2ccccc2)c2ccccc12	none
COc1ccc(N=Nc2c(O)[nH]c(=S)[nH]c2=O)cc1	OX1R antag-1 active | OX1R HTRF conf 63.1 | CHO-K1 HTRF cnt 99.8
O=C(NCC1=C(c2ccc3ccccc3c2)C[C@@H]2CC[C@H]1N2Cc1ccco1)c1ccc([N+](=O)[O-])cc1	none (no result: CHO parental Ca, OX1R antag-1, GPR7 antag, OX1R antag-2)
O=C(NC1CCCCC1)[C@@H]1CC=C[C@@H]2CCN(Cc3ccccc3)C(=O)[C@@H]21	OX1R antag-1 75.3 (no result: GPR7 antag) | OX1R Fluo8 conf 47.5 | CHO Ca triplic inactive | OX1R HTRF conf 74.4 | CHO-K1 HTRF cnt inactive
O=P(Oc1ccccc1)(Oc1ccccc1)C(O)c1ccccc1 (centres undefined)	none (no result: GPR7 antag)
OC(CNC1CCCCCCC1)c1ccccc1 (centres undefined)	GPR7 antag 21.9 (no result: TAAR1 antagonist, TAAR1 agonist) | GPR7 antag cf inactive | MCHR1 antag inactive
O=c1[nH]c(=S)[nH]c(O)c1N=Nc1cccc(S(=O)(=O)N2CCOCC2)c1	OX1R antag-1 96.6 | OX1R HTRF conf 59.7 | CHO-K1 HTRF cnt 66.3
COC(=O)C1=C(c2ccccc2OCc2ccccc2)C[C@@H]2CC[C@H]1N2C(=O)NCc1cccc(C(F)(F)F)c1	OX1R antag-2 61.3 (no result: GPR7 antag) | OX1R Fluo8 conf inactive | CHO Ca triplic inactive
O=C(c1cc(Br)ccc1Cl)N1CCC2(CC1)OCCO2	OX1R antag-2 44.7 | OX1R Fluo8 conf inactive | CHO Ca triplic inactive
CCN(CC)C(=O)c1ccc(NC(=O)CNC(C)c2cccc3ccccc23)cc1 (centres undefined)	none
COC(=O)C1=C(c2ccc(OC)c(OC)c2)C[C@@H]2CC[C@H]1N2C(=O)NCCCOC(C)C	none (no result: GPR7 antag)
O=c1[nH]c(O)c(N=Nc2cccc(S(=O)(=O)N3CCOCC3)c2)c(=O)[nH]1	OX1R antag-1 87.9 | OX1R HTRF conf 54.9 | CHO-K1 HTRF cnt 78.8
O=C(CCc1ccccc1)N1Cc2cc(N3CCOCC3)ccc2-n2nncc2C1	none (no result: CHO parental Ca, OX1R antag-1, GPR7 antag, OX1R antag-2)
O=C(O)c1ccccc1N=Nc1c(O)[nH]c(=O)[nH]c1=O	OX1R antag-1 111.4 | OX1R HTRF conf inactive | CHO-K1 HTRF cnt 76.0
OC12CCCCC1C(c1ccccc1)NCC2 (centres undefined)	GPR7 antag 23.0 | GPR7 antag cf inactive | MCHR1 antag inactive
O=c1[nH]c(=S)[nH]c(O)c1N=Nc1ccc(S(=O)(=O)N2CCOCC2)cc1	OX1R antag-1 140.2 | OX1R HTRF conf inactive | CHO-K1 HTRF cnt 64.6
O=C(Nc1cccc(Cl)c1)OC1CN2CCC1CC2 (centres undefined)	CHO parental Ca 46.0, GPR7 antag 21.8 | GPR7 antag cf 52.5 | MCHR1 antag 58.3
OCC[n+]1c2ccccc2nc2ccc(N3CCOCC3)cc21	OX1R antag-1 113.1 | OX1R HTRF conf inactive | CHO-K1 HTRF cnt 75.9
CC(C)CC12CN3CCN(CC(C3)/C1=N/O)C2	none
COc1ccccc1NC(=O)COC(=O)c1cn(C)c2ccccc12	OX1R antag-1 54.1, OX1R antag-2 47.3 (no result: GPR7 antag) | OX1R Fluo8 conf inactive | CHO Ca triplic inactive | OX1R HTRF conf inactive | CHO-K1 HTRF cnt inactive
COc1ccc(-n2nnnc2C(c2ccnc3ccccc23)N2CCC(n3c(=O)[nH]c4ccccc43)CC2)cc1 (centres undefined)	none (no result: CHO parental Ca, OX1R antag-1, GPR7 antag, OX1R antag-2)
O=[N+]([O-])c1ccc(N2CCCCCC2)c2nonc12	CHO parental Ca 93.3, TAAR1 antagonist 65.7, TAAR1 agonist 161.7, OX1R antag-1 103.4, GPR7 antag 40.9, OX1R antag-2 101.8 | GPR7 antag cf 50.8 | MCHR1 antag 60.5
NS(=O)(=O)c1ccc(N=Nc2c(O)[nH]c(=S)[nH]c2=O)cc1	OX1R antag-1 77.4 | OX1R HTRF conf 66.8 | CHO-K1 HTRF cnt 79.3
CN1C(=O)C(=Cc2ccc(N3CCOCC3)o2)C(=O)N(C)C1=O	OX1R antag-1 123.3 | OX1R HTRF conf 65.3 | CHO-K1 HTRF cnt 90.0
O=[N+]([O-])NC1=NCCN1Cc1ccc(Cl)nc1	none
Cn1c(O)c(/C=C/C=Nc2ccccc2)c(=O)n(C)c1=S	TAAR1 agonist 40.8 | OX1R Fluo8 conf 33.1 | CHO Ca triplic 36.5
O=C(NC1CN2CCC1CC2)c1ccc(Cl)cc1 (centres undefined)	none (no result: CHO parental Ca, OX1R antag-1, GPR7 antag, OX1R antag-2)
COc1ccccc1C(=O)Nc1ccc2c(c1)CC1(C(=O)N(C)C(=O)N(C)C1=O)C1CCCN21 (centres undefined)	OX1R antag-1 66.7 | OX1R Fluo8 conf 42.8 | CHO Ca triplic inactive | OX1R HTRF conf 90.2 | CHO-K1 HTRF cnt 19.6
O=C(CN1CCOCC1)NCC(=O)Nc1ccc(Br)cc1C(=O)c1ccccc1	none
O=C(NC1CN2CCC1CC2)c1ccc(-c2ccc([N+](=O)[O-])cc2)o1 (centres undefined)	OX1R antag-1 83.9 | OX1R HTRF conf inactive | CHO-K1 HTRF cnt 56.3
